Compounds with a hit are over-represented: about 8.9% of the library has one in this group of screens.
MT stabilizer: microtubule stabilization, imaging screen; HeLa tubulin immunostaining HCS, 24 h; share of cells brighter than vehicle mean+2SD; % tubulin-high responders, % at 10 µM; hit rate 0.83% among 200,000; AID 2205;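 active means plate Z-score above 3 for both tubulin-high and condensed-nucleus cell shares, with cell loss under 80%, at 10 µM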;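 further: anti alpha tubulin signal scored within the nucleus-defined area of each cell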
Dynein transport: dynein cargo transport inhibition. hit rate 0.47% among 220,000. 3617.4 mouse cells, GR-EGFP nuclear translocation imaging; test concentration mostly 20 µM; stimulated with dexamethasone, 1 µM; active compounds read low. z-score, hits read low. AID 1381;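 active means plate z-score of nuclear minus cytoplasmic receptor signal below a set negative limit, without overly bright fluorescence or cell loss, cut at about -3.5 in these data, passing the limit was not always enough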;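 further: z-score of nuclear minus cytoplasmic ring GR-EGFP intensity difference per well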
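Buffer or medium: Induction medium lacking tetracycline, stripped serum | Also added: Dexamethasone agonist, 1.0 µM final, for 30 min | Timing: 48 h induction, 1 h compound, 30 min dex at 37 °C | Detection: Formaldehyde fixation, Hoechst nuclear stain, 10x automated fluorescence imaging | Measure: Nuclear versus cytoplasmic GR-EGFP signal, averaged per well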
bCat nuc transl: modulators of beta-catenin nuclear translocation; nuclear translocation activity, % at 5 µM; AID 1665; HeLa beta-catenin nuclear translocation, immunofluorescence imaging; hit rate 0.3% among 190,000;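 active means nuclear translocation activity above 50% at 5 µM, with a well cell count of 50 or more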;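 further: per-cell ratio of nuclear to cytoplasmic median beta-catenin stain intensity; plate controls were DMSO negative control for no effect and GSK-3 inhibitor IX positive control for full effect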
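Technique: fluorescence imaging of beta-catenin antibody stain plus DAPI / Material: human HeLa cell line / Incubation: compound treatment 24 h, 37°C, 5% CO2 / Read-out basis: % activation of per-cell nuclear versus cytoplasmic median beta-catenin signal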
Lmaj promast: Leishmania major promastigote growth inhibition | inhibition, % at 10 µM | Leishmania major promastigotes, resazurin fluorescence viability | AID 1063 | hit rate 9% among 200,000; in the data active means inhibition above about 50%;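 further: promastigotes grown with compound for 44 hours at 28 °C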
HSV replic up: HSV replication enhancement; HSV replication augmentation in cells, fold increase; maximum fold increase; hit rate 0.005% among 220,000; AID 1956; in the data active means maximum fold increase above about 1.5; tested in PC3 cells
The depositor's hits bear a star; i = inactive; ? = inconclusive; nt = no result shown.

SMILES | MT stabilizer | Dynein transport | bCat nuc transl | Lmaj promast | HSV replic up
CC(C)Cc1cc(C(=O)N2CCCC(CCC(=O)N(C)CCc3ccccn3)C2)no1 (stereo not given) | 1.8 | 0.186 | -2.4 | 20.4 | i
CCN(CC)CCNC(=O)C12CC3CC(C)(CC(C)(C3)C1)C2 | 2.1 | -0.0639 | nt | 93.9* | i
COc1ccc(-c2noc(CSc3nnc(CCc4ccccc4)n3-c3ccccc3)n2)cc1OC | 1.1 | -0.172 | nt | 72.0* | i
C=CCN1C(=O)C(C)S/C1=N\S(=O)(=O)c1ccc(Cl)cc1 (stereo not given) | 1.7 | 0.672 | -0.1 | 52.2* | i
O=C(CCNC(=O)c1ccc(Br)o1)NCc1ccccn1 | 2.6 | -1.08 | -2.0 | -2.3 | i
Cc1cc(C)cc(NC(=S)N2CCC(N(C)CC3CCCO3)CC2)c1 (stereo not given) | 2.0 | -0.564 | -0.5 | 67.3* | i
COc1cc(/C=C2/SC(=S)N(C)C2=O)ccc1OC(=O)c1ccco1 | 7.4 | -0.35 | 4.2 | -1.0 | ?
Cc1onc(-c2c(F)cccc2Cl)c1C(=O)Nc1nc2c(s1)CCCC2 | 4.9 | 0.175 | -1.5 | 58.2* | i
Cc1ccc(NC(=O)CN(C)CC(=O)Nc2ccccc2C(=O)Nc2ccccc2)cc1 | 1.6 | -0.205 | -3.2 | 27.1 | i
Cc1[nH]c(=O)[nH]c(=O)c1N(C)C | 4.3 | 1.03 | 1.3 | -6.0 | i
CCOC(=O)N/N=C(C)/C=C/c1ccco1 | 1.7 | 1.23 | 2.2 | 84.2* | i
COc1ccc(NC(=S)NC(NC(=O)c2cccc(Cl)c2)C(Cl)(Cl)Cl)c([N+](=O)[O-])c1 (stereo not given) | 5.7 | -0.193 | 1.6 | 93.8* | i
Cc1ccc2c(c1)c1c(n2CC(O)Cn2c(C)nc3ccccc32)/C(=N\O)CCC1 (stereo not given) | 1.1 | 0.566 | 1.4 | 57.6* | i
c1ccc(-c2oc3ncnc(NCCCn4ccnc4)c3c2-c2ccccc2)cc1 | 5.9 | 0.278 | -1.8 | 100.0* | nt
CC1CCN(C(=O)CSc2nnc(Cc3cccn3C)n2CCc2ccccc2)CC1 | 4.3 | -0.499 | -2.0 | -3.7 | i
Cc1ccccc1NC(=S)NCCC(c1ccccc1)c1ccccc1 | 2.8 | 0.952 | 1.3 | 29.7 | i
CCOc1ccc(/C=C/c2c([N+](=O)[O-])c(=O)n(C)c(=O)n2C)cc1 | 1.5 | 0.766 | -0.7 | 65.2* | i
Cc1ccc2cc(C(c3nnnn3C3CCCC3)N(Cc3ccco3)Cc3cccs3)c(=O)[nH]c2c1 (stereo not given) | 0.6 | -1.18 | -2.0 | 81.8* | i
O=C(N/N=C/c1ccccc1)c1sccc1OCc1ccc(F)cc1 | 3.0 | 0.169 | 1.2 | 91.9* | i
Cc1nc2ccccn2c1C(=O)NNC(=S)Nc1ccc(Cl)cc1 | 2.7 | -0.789 | nt | -3.5 | i
CC1(C)CC(=O)c2cc(C(=O)N3CCCCC3)c(=O)n(-c3ccc(Cl)cc3)c2C1 | 2.8 | -0.134 | nt | -2.6 | nt
CC(C)COC(=O)n1c(SCC(=O)N(C)C)nc2ccccc21 | 1.6 | -0.0461 | -1.7 | 3.9 | i
CCOC(=O)c1c(C)n(-c2ccc(C)cc2)c2c(CC(C)=O)c(Br)c(OC)c(O)c12 | 2.1 | -0.533 | -1.9 | -0.7 | i
COc1ccccc1NS(=O)(=O)c1cccc(C(=O)OCc2nc3ccccc3s2)c1 | 1.8 | -0.35 | 1.0 | 90.4* | i
CCOc1c2ccc(C(=O)NCc3ccco3)cc2nn1CC | 3.8 | 0.393 | -1.9 | -1.9 | i
SMILES | MT stabilizer | Dynein transport | bCat nuc transl | Lmaj promast | HSV replic up
Cc1onc(-c2ccccc2)c1C(=O)Nc1nc2c(s1)CCCC2 | 18.5* | 0.318 | -0.5 | 21.0 | i
COc1cc(/C=N/NC(=O)COc2c(C)cc([N+](=O)[O-])cc2C)ccc1OC(=O)c1ccccc1 | 4.4 | -0.147 | 1.6 | 98.8* | i
CCN(CCO)Cc1csc2cccc(Br)c12 | 1.6 | -0.218 | 0.3 | 0.2 | nt
COC(=O)Nc1nnc(-c2ccccc2OC)s1 | nt | 0.212 | -0.1 | nt | i
CCOc1ccc2nc(NC(=O)c3c([N+](=O)[O-])cnn3CC)sc2c1 | 2.6 | -0.718 | nt | 62.6* | i
CCc1nnc(NC(=O)CSc2nnc(-c3ccccc3OC)n2-c2ccc(C)cc2)s1 | 1.8 | -0.508 | 2.2 | 56.7* | i
Cc1ccc(C)c(N2CCN(C(=O)c3ccc(CS(=O)(=O)c4ccccc4C)o3)CC2)c1 | 19.3 | -0.794 | nt | 9.2 | i
CC(c1nnnn1C1CCCCC1)N(Cc1ccccc1)Cc1cccnc1 (stereo not given) | 2.8 | 0.0871 | -2.1 | 92.3* | i
COc1ccccc1OCC(=O)N/N=C1\CCc2ccccc21 | 1.5 | 1.72 | 0.0 | -1.0 | i
CCOC(=O)C1(Cc2ccc(Cl)cc2)CCN(Cc2ccon2)CC1 | 2.4 | -0.335 | 0.4 | 95.0* | i
CC(=O)c1sc2nc(CSc3nncn3C)[nH]c(=O)c2c1C | 3.9 | -0.735 | -3.5 | -1.3 | i
CC(CN1CCCCC1)OC(=O)c1cc2ccccc2o1 (stereo not given) | 4.4 | -0.404 | -4.5 | -3.1 | i
Cc1cccc(N2CCN(C(=O)C3(S(=O)(=O)c4ccc(Cl)cc4)CC3)CC2)c1C | 1.8 | -0.473 | -1.4 | 51.6* | i
CCOC(=O)C1CCN(C(=O)c2ccccc2NS(=O)(=O)c2ccc(F)cc2)CC1 | 3.9 | -0.174 | 0.0 | 52.7* | i
COCCCNC(=O)/C=C/c1cccc(Cl)c1 | 1.4 | -0.745 | 0.3 | -6.0 | i
Cc1cccc(C(C)(C)C)c1OCCN1CCCC1 | 1.7 | -0.242 | -1.4 | 5.7 | i
CC(C)CN1CC(C(=O)O)CC1=O (stereo not given) | 3.5 | -0.363 | 0.1 | -8.7 | i
Cc1ccc(-c2cc(C(F)F)n3ncc(C(=O)Nc4c(C)nn(Cc5c(Cl)cccc5Cl)c4C)c3n2)cc1 | 5.9 | -0.166 | -2.6 | 49.6 | i
CCOc1ccc(NC(=O)CS(=O)CC(=O)NC2CCCc3ccccc32)cc1 (stereo not given) | 4.8 | 2.52 | -2.8 | -2.0 | i
CCOc1ccc2c(c1)C(C)=CC(C)(C)N2S(=O)(=O)c1ccc(C)cc1 | 6.1 | 1.34 | 43.7 | 95.4* | i
O=C(CN1CCNCC1)Nc1ccccc1Cl | 2.0 | -0.849 | 1.0 | -4.8 | i
Cc1cccc(Cn2c(=O)n(Cc3ccco3)c(=O)c3ccccc32)c1 | 3.7 | -0.466 | -0.4 | 21.3 | i
OC1(c2cccc(C(F)(F)F)c2)CCN(c2ncnc3c2[nH]c2ccc(F)cc23)CC1 | 13.0 | -0.208 | 0.4 | 88.3* | nt
COc1cccc(CNC(=O)CCC2CCCN(Cc3cc4ccccc4o3)C2)c1 (stereo not given) | 3.1 | -0.456 | 0.9 | 79.5* | i
O=C(CCc1ccc(S(=O)(=O)NCCc2ccccc2)cc1)N1CCN(Cc2ccc3c(c2)OCO3)CC1 | 2.7 | -0.479 | nt | 78.2* | i
N#CCCn1cc(C(=O)Nc2ccc(C(=O)O)cc2)c(-c2ccc([N+](=O)[O-])cc2)n1 | 3.2 | 0.427 | 0.0 | -1.2 | i
CC(NC(=O)c1nn(C)c(=O)c2ccccc12)c1ccc(F)cc1 (stereo not given) | 3.2 | -0.449 | -7.4 | -4.3 | i
NC(=O)COC(=O)c1c2c(nc3ccccc13)CCCC2 | 8.6 | 0.0725 | -0.4 | -1.1 | i
